The record followed here is ChEMBL document CHEMBL3352010, “Synthesis and Pharmacology of a Novel κ Opioid Receptor (KOR) Agonist with a 1,3,5-Trioxazatriquinane Skeleton” (ACS Med Chem Lett, 2014).

Test [1] concerns the target Delta-type opioid receptor (Mus musculus, UniProt P32300). The experiment in a line: Displacement of [3H]DPDPE from delta opioid receptor in mouse whole brain without cerebellum.
Test [2] has as its target Mu-type opioid receptor (Mus musculus, UniProt P42866). Briefly: Displacement of [3H]DAMGO from mu opioid receptor in mouse whole brain without cerebellum. Background: In a radioligand displacement assay an active substance lowers the binding of a labelled ligand.
For test [3], the target named is T1, Kappa-type opioid receptor (Homo sapiens, UniProt P41145). The experiment in a line: Agonist activity at human kappa opioid receptor expressed in CHO cells assessed as stimulation of [35S]-GTPgammaS binding. The format is functional, cell-based. (GTPγS resists hydrolysis and so accumulates on activated G proteins.)
T1 sequence (P41145 whole entry): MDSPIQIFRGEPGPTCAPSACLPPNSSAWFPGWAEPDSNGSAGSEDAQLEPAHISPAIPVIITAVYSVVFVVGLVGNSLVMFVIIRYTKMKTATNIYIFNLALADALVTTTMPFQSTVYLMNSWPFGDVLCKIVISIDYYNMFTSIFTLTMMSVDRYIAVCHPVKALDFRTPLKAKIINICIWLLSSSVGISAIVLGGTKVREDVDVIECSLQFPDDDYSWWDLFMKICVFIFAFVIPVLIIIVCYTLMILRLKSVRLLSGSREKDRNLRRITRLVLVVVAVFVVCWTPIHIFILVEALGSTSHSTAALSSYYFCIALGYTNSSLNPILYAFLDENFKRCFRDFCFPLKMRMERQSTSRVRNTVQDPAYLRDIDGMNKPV
Test [4] concerns Mus musculus. Briefly: Analgesic activity in sc dosed mouse assessed as inhibition of acetic acid-induced writhing response treated 15 mins before acetic acid challenge measured after 10 mins. The format is functional. Summed up:
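Test agent given s.c. to mice; 15 min later, 0.6% acetic acid i.p. at 10 mL/kg. After a 10 min delay, abdominal constrictions were counted over the next 10 min. 8 mice per group; group means ± SEM; ED50 taken from the dose-response. Statistics by one-way ANOVA with Bonferroni test versus vehicle.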
For orientation: In writhing tests, fewer writhes than in controls are read as antinociception.

In test [5] the target is T2, Delta-type opioid receptor (Homo sapiens, UniProt P41143). The experiment in a line: Agonist activity at human delta opioid receptor expressed in CHO cells assessed as stimulation of [35S]-GTPgammaS binding. The format is functional, cell-based.
T2 sequence (P41143 whole entry): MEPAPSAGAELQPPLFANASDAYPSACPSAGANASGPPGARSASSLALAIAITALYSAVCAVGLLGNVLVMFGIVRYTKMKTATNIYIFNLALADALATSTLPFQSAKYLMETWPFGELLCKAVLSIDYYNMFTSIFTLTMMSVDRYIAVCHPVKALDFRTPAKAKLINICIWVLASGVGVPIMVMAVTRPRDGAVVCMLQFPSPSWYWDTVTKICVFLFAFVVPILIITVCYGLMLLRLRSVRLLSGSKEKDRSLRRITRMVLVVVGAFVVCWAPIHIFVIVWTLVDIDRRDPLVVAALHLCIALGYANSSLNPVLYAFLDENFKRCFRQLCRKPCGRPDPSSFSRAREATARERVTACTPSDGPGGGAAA
For test [6], the target named is Kappa-type opioid receptor (Cavia porcellus, UniProt P41144). Briefly: Displacement of [3H]U69593 from kappa opioid receptor in guinea pig cerebellum.
Kappa-type opioid receptor (Cavia porcellus, UniProt P41144), sequence (P41144 whole entry): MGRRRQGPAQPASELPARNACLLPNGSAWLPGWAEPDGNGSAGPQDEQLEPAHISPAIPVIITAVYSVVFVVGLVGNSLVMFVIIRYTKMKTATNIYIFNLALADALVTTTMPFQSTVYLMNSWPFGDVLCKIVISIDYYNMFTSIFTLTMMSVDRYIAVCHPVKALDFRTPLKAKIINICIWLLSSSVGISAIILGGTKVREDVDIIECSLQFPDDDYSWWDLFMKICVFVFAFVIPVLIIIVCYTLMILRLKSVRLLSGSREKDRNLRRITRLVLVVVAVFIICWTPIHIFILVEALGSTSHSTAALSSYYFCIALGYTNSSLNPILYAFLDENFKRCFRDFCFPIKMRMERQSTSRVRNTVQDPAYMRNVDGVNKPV
The target of test [7] is T2, Delta-type opioid receptor. Briefly: Agonist activity at human delta opioid receptor expressed in CHO cells assessed as stimulation of [35S]-GTPgammaS binding relative to DPDPE. The format is functional, cell-based.
Test [8] has as its target T1, Kappa-type opioid receptor. The experiment in a line: Agonist activity at human kappa opioid receptor expressed in CHO cells assessed as stimulation of [35S]-GTPgammaS binding relative to U69593. The format is functional, cell-based.

Where only a bound is given, the exact number is not on record here.

Delta-type opioid receptor (Mus musculus, UniProt P32300), sequence (P32300 whole entry): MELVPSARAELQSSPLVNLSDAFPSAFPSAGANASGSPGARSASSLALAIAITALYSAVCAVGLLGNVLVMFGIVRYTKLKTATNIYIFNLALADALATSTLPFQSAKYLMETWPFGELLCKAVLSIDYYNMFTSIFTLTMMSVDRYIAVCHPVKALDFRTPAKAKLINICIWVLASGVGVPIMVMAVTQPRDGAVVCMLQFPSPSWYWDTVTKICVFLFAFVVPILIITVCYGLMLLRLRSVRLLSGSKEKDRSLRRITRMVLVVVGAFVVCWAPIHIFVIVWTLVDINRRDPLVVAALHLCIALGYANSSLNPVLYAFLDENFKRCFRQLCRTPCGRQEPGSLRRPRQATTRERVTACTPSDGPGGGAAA
Mu-type opioid receptor, sequence (P42866 whole entry): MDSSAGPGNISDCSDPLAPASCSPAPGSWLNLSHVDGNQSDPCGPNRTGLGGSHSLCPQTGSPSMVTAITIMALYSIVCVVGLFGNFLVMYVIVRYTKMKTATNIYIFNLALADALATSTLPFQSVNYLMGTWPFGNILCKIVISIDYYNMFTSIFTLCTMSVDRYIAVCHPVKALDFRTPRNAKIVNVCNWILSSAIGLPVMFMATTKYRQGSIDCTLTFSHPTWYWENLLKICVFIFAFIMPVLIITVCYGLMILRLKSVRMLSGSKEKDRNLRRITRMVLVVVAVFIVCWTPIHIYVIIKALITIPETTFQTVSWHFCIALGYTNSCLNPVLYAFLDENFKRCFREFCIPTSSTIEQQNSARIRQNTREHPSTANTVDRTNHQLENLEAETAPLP

Usually Ki stands for the equilibrium dissociation constant of an inhibitor or competing ligand from its target. The low end stands for tighter binding, the high end for weaker binding. A word on the EC50: it is the midpoint of the concentration-response curve. One may read the ED50 as the dose that gives a 50% effect, or the effect in half of the subjects. Regarding `C[C@@]1(c2cccc(O)c2)O[C@H]2CO[C@@H]3N2[C@H]1O[C@]3(C)c1cccc(O)c1` [listing 1 of 2 here], the Ki is above 1000 nM in test [1], above 1000 nM in test [2] and 4.63 nM in test [6]. For the same molecule, the figures for the EC50 in test [3] and in test [5] were 50.3 nM and 83.7 nM, respectively. Besides, the ED50 in test [4] is 3.5 mg/kg.
On to `CC1(c2cccc(O)c2)OC2COC3N2C1OC3(C)c1cccc(O)c1` (stereo not given), for which the inhibition constant (Ki) in test [1] is 651 nM; in test [2], 293 nM; in test [6], above 1000 nM.
As usually defined, the Emax is the maximal effect, on the per cent scale that the assay sets. As for `C[C@@]1(c2cccc(O)c2)O[C@H]2CO[C@@H]3N2[C@H]1O[C@]3(C)c1cccc(O)c1` [listing 2 of 2 here], the Emax in test [7] stood at 23.4%; in test [8], 96.8%. For the same molecule, in test [4], the Activity entry was “Dose-dependent effect”.
In the case of `C[C@@]1(c2cccc(O)c2)O[C@@H]2N3[C@H]1O[C@@](C)(c1cccc(O)c1)[C@@H]3O[C@@]2(C)c1cccc(O)c1` (relative stereo), the Ki in test [1], in test [2] and in test [6] was above 1000 nM in each case.
Consider `C[C@@]1(c2cccc(O)c2)O[C@@H]2N3[C@H]1O[C@](C)(c1cccc(O)c1)[C@@H]3O[C@@]2(C)c1cccc(O)c1` (relative stereo), for which the inhibition constant Ki in test [1] was above 1000 nM; in test [2], 652 nM; in test [6], 667 nM.
On the same counts, the results for `C[C@@]1(c2cccc(O)c2)O[C@@H]2N3[C@H]1O[C@](C)(c1cccc(O)c1)[C@@H]3O[C@]2(C)c1cccc(O)c1` (relative stereo) are above 1000 nM, 928 nM and above 1000 nM.
On the same counts, the results for `C[C@@]1(c2cccc(O)c2)O[C@H]2CO[C@@H]3N2[C@H]1O[C@@]3(C)c1cccc(O)c1` (relative stereo) are above 1000 nM, 735 nM and 793 nM.
For `C[C@@]1(c2cccc(O)c2)O[C@@H]2N3[C@H](CO[C@H]31)O[C@]2(C)c1cccc(O)c1` (relative stereo), in that order: above 1000 nM, above 1000 nM and above 1000 nM.
For `C[C@@]1(c2cccc(O)c2)O[C@H]2CO[C@@H]3N2[C@H]1O[C@]3(C)c1cccc(O)c1` (relative stereo) [listing 1 of 2 here], the Ki in test [1] was above 1000 nM; in test [2] it was above 1000 nM; in test [6], 6.09 nM. Also, in test [3], the EC50 came to 97.5 nM.
As to `C[C@]1(c2cccc(O)c2)O[C@H]2CO[C@@H]3N2[C@H]1O[C@]3(C)c1cccc(O)c1` (relative stereo), the Ki in test [1], in test [2] and in test [6] was above 1000 nM throughout.
For the molecule `C[C@@]1(c2cccc(O)c2)O[C@H]2CO[C@H]3CO[C@@H]1N32` (relative stereo), the Ki in test [1], in test [2] and in test [6] was above 1000 nM throughout.
With `C[C@]1(c2cccc(O)c2)O[C@H]2CO[C@H]3CO[C@@H]1N32` (relative stereo), the Ki in test [1], in test [2] and in test [6] was above 1000 nM throughout.
Regarding `COc1cccc([C@]2(C)O[C@H]3CO[C@@H]4N3[C@H]2O[C@]4(C)c2cccc(OC)c2)c1` (relative stereo), the Ki in test [1], in test [2] and in test [6] was above 1000 nM each time.
Regarding `COc1cccc([C@@]2(C)O[C@@H]3N4[C@H](CO[C@H]42)O[C@@]3(C)c2cccc(O)c2)c1` (relative stereo), the Ki in test [1] is above 1000 nM; in test [2], above 1000 nM; in test [6], 52.8 nM.
Consider `COc1cccc([C@]2(C)O[C@H]3CO[C@@H]4N3[C@H]2O[C@]4(C)c2cccc(O)c2)c1` (relative stereo), for which the Ki in test [1], in test [2] and in test [6] was above 1000 nM each time.
Take `C[C@@]1(c2cccc(O)c2)O[C@H]2CO[C@@H]3N2[C@H]1O[C@]3(C)c1cccc(O)c1` (relative stereo) [listing 2 of 2 here]: the Emax in test [8] came to 98.2%.
